Assay: Antiproliferative activity against human A375P cells after 48 hrs by MTT assay
Assay type: functional, cell-based
Outline: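 A375P cells in DMEM with 10% FBS at 37 °C, 5% CO2. Seeded at 5×10³ cells/well, held 24 h, then treated with 12-point 3-fold serial dilutions for 48 h. Viability by MTT reduction. IC50 values are means of triplicate experiments.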

Row | SMILES | IC50 [µM]
1 | COc1cccc(-c2nc3sccn3c2-c2ccnc(NCCNC(=O)Nc3cc(C(F)(F)F)cc(C(F)(F)F)c3)n2)c1 | 4.3
2 | CNC(=O)c1cc(Oc2ccc(NC(=O)Nc3ccc(Cl)c(C(F)(F)F)c3)cc2)ccn1 [SORAFENIB] | 5.6

— ChEMBL document CHEMBL1914423, “New imidazo[2,1-b]thiazole derivatives: synthesis, in vitro anticancer evaluation, and in silico studies” (Eur J Med Chem, 2011)
